According to ChEMBL document CHEMBL5257120 (Bioorg Med Chem, 2023):
Calls of active or inactive are those of the source. No cut-off for these calls is given here.

Columns and labels:
[1] = test system: K562; test: Cytotoxicity against human K562 cells incubated for 72 hrs by Sulphorhodamine assay; format: functional, cell-based; details: K562, 72 h
[2] = Cytotoxicity against african green monkey Vero cells incubated for 72 hrs by Sulphorhodamine assay; format: toxicity, cell-based; details: African green monkey (Chlorocebus sabaeus)
[3] = Selectivity index, ratio of IC50 for african green monkey Vero cells to IC50 for human K562 cells; format: toxicity; details: Vero cells versus K562 cells, read-out: Ratio IC50
[4] = target: Tubulin (Homo sapiens) (UniProt P68371+Q9H4B7+P0DPH7+P68366+Q13509+Q71U36+P04350+Q3ZCM7+P07437+P68363+Q9BQE3+Q6PEY2+Q13885+Q9BVA1+Q9BUF5); test: Induction of microtubule stabilization (unknown origin) at 0.2 to 5 uM; format: protein-complex assay; details: dose 0.2-5 µM
[5] = Antiinflammatory activity in mouse peritoneal macrophage assessed as reduction in LPS-induced TNFalpha production at 1 ug/ml; format: functional; details: dose 1 µg/ml
[6] = Antiinflammatory activity in mouse peritoneal macrophage assessed as inhibition of LPS-induced TNFalpha production at 1 ug/ml relative to control; format: functional; design: scale not given: the % may be the effect or the level left; details: dose 1 µg/ml
[7] = Antiinflammatory activity in mouse peritoneal macrophage assessed as inhibition of LPS-induced TNFalpha production at 10 ug/ml relative to control; format: functional; design: scale not given: the % may be the effect or the level left; details: dose 10 µg/ml
[8] = Antiinflammatory activity in mouse peritoneal macrophage assessed as inhibition of LPS-induced IL6 production at 1 ug/ml relative to control; format: functional; design: scale not given: the % may be the effect or the level left; details: dose 1 µg/ml
[9] = Antiinflammatory activity in mouse peritoneal macrophage assessed as inhibition of LPS-induced IL6 production at 10 ug/ml relative to control; format: functional; design: scale not given: the % may be the effect or the level left; details: dose 10 µg/ml
[10] = Toxicity in Swiss albino mouse assessed as change in body weight at 5 mg/kg, po administered for 7 days (reference value: 29.35 +/- 0.57 g); format: organism-based; details: in vivo, 168 h, time 7 day
[11] = Toxicity in Swiss albino mouse assessed as change in body weight at 1000 mg/kg, po administered for 7 days (reference value: 29.35 +/- 0.57 g); format: organism-based; details: in vivo, 168 h, time 7 day
[12] = Toxicity in Swiss albino mouse assessed as haemoglobin level at 5 mg/kg, po administered for 7 days (reference value: 15.66 +/- 0.80 g/dl); format: organism-based; details: in vivo, 168 h, time 7 day
[13] = Toxicity in Swiss albino mouse assessed as haemoglobin level at 50 mg/kg, po administered for 7 days (reference value: 15.66 +/- 0.80 g/dl); format: organism-based; details: in vivo, 168 h, time 7 day
[14] = Toxicity in Swiss albino mouse assessed as haemoglobin level at 300 mg/kg, po administered for 7 days (reference value: 15.66 +/- 0.80 g/dl); format: organism-based; details: in vivo, 168 h, time 7 day
[15] = Toxicity in Swiss albino mouse assessed as haemoglobin level at 1000 mg/kg, po administered for 7 days (reference value: 15.66 +/- 0.80 g/dl); format: organism-based; details: in vivo, 168 h, time 7 day
[16] = Toxicity in Swiss albino mouse assessed as RBC level at 5 mg/kg, po administered for 7 days (reference value: 7.13 +/- 0.40 million/mm3); format: organism-based, Erythrocyte; details: in vivo, 168 h, time 7 day
Outline: (§1)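 Single acute oral dose (5, 50, 300 or 1000 mg/kg) given to Swiss albino mice, n = 6, with 7-day observation. At the end, haematological and serum biochemical parameters were measured. Compared with untreated controls; mean ± SE, ANOVA, p < 0.05.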

[17] = Toxicity in Swiss albino mouse assessed as RBC level at 50 mg/kg, po administered for 7 days (reference value: 7.13 +/- 0.40 million/mm3); format: organism-based, Erythrocyte; details: in vivo, 168 h, time 7 day; outline: as §1
[18] = Hepatotoxicity in Swiss albino mouse assessed as alkaline phosphatase level at 300 mg/kg, po administered for 7 days (reference value: 260.10 +/- 26.76 U/L); format: toxicity, organism-based; details: in vivo, 168 h, time 7 day; outline: as §1
[19] = Hepatotoxicity in Swiss albino mouse assessed as alkaline phosphatase level at 1000 mg/kg, po administered for 7 days (reference value: 260.10 +/- 26.76 U/L); format: toxicity, organism-based; details: in vivo, 168 h, time 7 day; outline: as §1
[20] = Hepatotoxicity in Swiss albino mouse assessed as SGOT level at 50 mg/kg, po administered for 7 days (reference value: 31.51 +/- 6.31 U/L); format: toxicity, organism-based; details: in vivo, 168 h, time 7 day; outline: as §1
[21] = Hepatotoxicity in Swiss albino mouse assessed as SGPT level at 5 mg/kg, po administered for 7 days (reference value: 17.01 +/- 2.33 U/L); format: toxicity, organism-based; details: in vivo, 168 h, time 7 day; outline: as §1
[22] = Hepatotoxicity in Swiss albino mouse assessed as SGPT level at 50 mg/kg, po administered for 7 days (reference value: 17.01 +/- 2.33 U/L); format: toxicity, organism-based; details: in vivo, 168 h, time 7 day; outline: as §1
[23] = Hepatotoxicity in Swiss albino mouse assessed as albumin level at 5 mg/kg, po administered for 7 days (reference value: 4.12 +/- 0.17 g/dl); format: toxicity, organism-based; details: in vivo, 168 h, time 7 day; outline: as §1
[24] = Hepatotoxicity in Swiss albino mouse assessed as albumin level at 50 mg/kg, po administered for 7 days (reference value: 4.12 +/- 0.17 g/dl); format: toxicity, organism-based; details: in vivo, 168 h, time 7 day; outline: as §1
[25] = Hepatotoxicity in Swiss albino mouse assessed as albumin level at 1000 mg/kg, po administered for 7 days (reference value: 4.12 +/- 0.17 g/dl); format: toxicity, organism-based; details: in vivo, 168 h, time 7 day; outline: as §1
[26] = Renal toxicity in Swiss albino mouse assessed as creatinine level at 1000 mg/kg, po administered for 7 days (reference value: 0.76 +/- 0.06 mg/dl); format: organism-based; details: in vivo, 168 h, time 7 day; outline: as §1
[27] = Toxicity in Swiss albino mouse assessed as cholesterol level at 300 mg/kg, po administered for 7 days (reference value: 140.17 +/- 3.76 mg/dl); format: organism-based; details: in vivo, 168 h, time 7 day
[28] = Toxicity in Swiss albino mouse assessed as cholesterol level at 1000 mg/kg, po administered for 7 days (reference value: 140.17 +/- 3.76 mg/dl); format: organism-based; details: in vivo, 168 h, time 7 day
[29] = Toxicity in Swiss albino mouse assessed as triglyceride level at 5 mg/kg, po administered for 7 days (reference value: 136.88 +/- 3.12 mg/dl); format: organism-based; details: in vivo, 168 h, time 7 day
[30] = Toxicity in Swiss albino mouse assessed as triglyceride level at 1000 mg/kg, po administered for 7 days (reference value: 136.88 +/- 3.12 mg/dl); format: organism-based; details: in vivo, 168 h, time 7 day
[31] = Toxicity in Swiss albino mouse assessed as change in absolute lungs weight at 5 to 1000 mg/kg, po administered for 7 days; format: organism-based; details: in vivo, 168 h, dose 5-1000 mg/kg, time 7 day
[32] = Toxicity in Swiss albino mouse assessed as change in absolute kidney weight at 5 to 1000 mg/kg, po administered for 7 days; format: organism-based; details: in vivo, 168 h, dose 5-1000 mg/kg, time 7 day
[33] = Toxicity in Swiss albino mouse assessed as change in absolute spleen weight at 5 to 1000 mg/kg, po administered for 7 days; format: organism-based; details: in vivo, 168 h, dose 5-1000 mg/kg, time 7 day
[34] = Toxicity in Swiss albino mouse assessed as change in absolute heart weight at 5 to 1000 mg/kg, po administered for 7 days; format: organism-based; details: in vivo, 168 h, dose 5-1000 mg/kg, time 7 day
[35] = Toxicity in Swiss albino mouse assessed as change in relative liver weight at 5 to 1000 mg/kg, po administered for 7 days; format: organism-based; details: in vivo, 168 h, dose 5-1000 mg/kg, time 7 day
[36] = Toxicity in Swiss albino mouse assessed as change in relative heart weight at 5 to 1000 mg/kg, po administered for 7 days; format: organism-based; details: in vivo, 168 h, dose 5-1000 mg/kg, time 7 day
[37] = Toxicity in Swiss albino mouse assessed as behavioural changes at 5 to 1000 mg/kg, po administered for 7 days; format: organism-based; details: in vivo, 168 h, dose 5-1000 mg/kg, time 7 day

With `COc1cc(C2/C(=C/c3ccc(/C=C/C(=O)NO)cc3)C(=O)c3cc(OC)c(OC)c(OC)c32)cc(OC)c1OC` (configuration not stated) the IC50 [1] was 3.27 µM, the IC50 at 72 h [2] was 100 µM and the selectivity ratio [3] was 30.7. The Activity [4] was “Active”, the Activity [5] was 1019.21 pg/mL and the Activity [6] was 17.28%. For the same compound, the Activity [7] was 29.22%, the Activity [8] was 13.14% and the Activity [9] was 27.01%. The Activity [10] was 28.17 g, the Activity [11] was 27.43 g and the Activity [12] was 17.63 g/dL. For the same compound, the Activity [13] was 15.54 g/dL, the Activity [14] was 16.77 g/dL and the Activity [15] was 16.73 g/dL. It also gave an Activity [16] of 8.96 million/mm3, an Activity [17] of 8.82 million/mm3 and an Activity [18] of 238.88 U/L. It also gave an Activity [19] of 277.51 U/L, an Activity [20] of 33.67 U/L and an Activity [21] of 16.79 U/L. For the same compound, the Activity [22] was 19.56 U/L, the Activity [23] was 4.34 g/dL and the Activity [24] was 4.36 g/dL. The Activity [25] was 4.53 g/dL, the Activity [26] was 0.74 mg/dL and the Activity [27] was 157.14 mg/dL. For the same compound, the Activity [28] was 157.22 mg/dL, the Activity [29] was 146.79 mg/dL and the Activity [30] was 130.21 mg/dL. For the same compound, the Activity [31] was “Non-Toxic”, the Activity [32] was “Non-Toxic” and the Activity [33] was “Non-Toxic”. For the same compound, the Activity [34] was “Non-Toxic”, the Activity [35] was “Non-Toxic” and the Activity [36] was “Non-Toxic”. The Activity [37] was “Non-Toxic”.
